Measured values reported in ChEMBL document CHEMBL1151230, “Cytotoxic triterpenoids from Acridocarpus vivy from the Madagascar rain forest” (J Nat Prod, 2004).
In brackets after ≈: the same amount, converted by molar mass.

Tested on: A2780
Experiment: Cytotoxicity against human A2780 cells
Format: functional, cell-based
Method in brief: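 Growth inhibition of the human ovarian cancer line A2780. IC50 is the concentration giving 50% inhibition of growth, reported in µg/mL. Actinomycin D served as positive control. Run at Virginia Polytechnic Institute following an earlier published procedure.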

Structure (SMILES)	IC50 [µg/mL]
CC1(C)C=C2[C@H]3CC[C@@H]4[C@@]5(C)CCC(=O)[C@](C)(C=O)[C@@H]5CC[C@@]4(C)[C@]3(C)CC[C@@]2(C(=O)O)CC1	0.7 (≈ 1.49 µM)
CC1(C)C=C2[C@H]3CC[C@@H]4[C@@]5(C)CCC(=O)[C@](C)(CO)[C@@H]5CC[C@@]4(C)[C@]3(C)CC[C@@]2(C(=O)O)CC1	15.9 (≈ 33.8 µM)
CC(=O)OC[C@@]1(C)C(=O)CC[C@@]2(C)[C@H]1CC[C@]1(C)[C@@H]2CC[C@@H]2C3=CC(C)(C)CC[C@]3(C(=O)O)CC[C@]21C	11.6 (≈ 22.6 µM)
CC(=O)O[C@@H]1CC[C@]2(C)[C@H]3CC[C@@H]4C5=CC(C)(C)CC[C@]5(C(=O)O)CC[C@@]4(C)[C@]3(C)CC[C@H]2C1(C)C	15.3 (≈ 30.7 µM)
COc1cc(O)c2c(=O)cc(-c3ccc(O)cc3)oc2c1 [GENKWANIN]	> 20
CC1(C)C=C2[C@H]3CC[C@@H]4[C@@]5(C)CCC(=O)C(C)(C)[C@@H]5CC[C@@]4(C)[C@]3(C)CC[C@@]2(C(=O)O)CC1 [MORONIC ACID]	13.1 (≈ 28.8 µM)
CC1(C)CC[C@]2(C(=O)O)CC[C@]3(C)C(=CC[C@@H]4[C@@]5(C)CC[C@H](O)C(C)(C)[C@@H]5CC[C@]43C)[C@@H]2C1 [OLEANOLIC_ACID]	8 (≈ 17.5 µM)
C[C@H]1[C@H](C)CC[C@]2(C(=O)O)CC[C@]3(C)C(=CC[C@@H]4[C@@]5(C)CC[C@H](O)C(C)(C)[C@@H]5CC[C@]43C)[C@H]12 [URSOLIC ACID]	9.2 (≈ 20.1 µM)
COc1cc(O)c2c(=O)cc(-c3ccc(O)c(OC)c3)oc2c1 [VELUTIN]	> 20
